Consider 2 molecules from ChEMBL document CHEMBL1145212, “Fluorinated diaryl sulfides as serotonin transporter ligands: synthesis, structure-activity relationship study, and in vivo evaluation of fluorine-18-labeled compounds as PET imaging agents” (J Med Chem, 2005).

Molecules are shown by their SMILES.

Common to all, as to type: cell-based
Assay [1] deals with Sodium-dependent dopamine transporter (Homo sapiens, UniProt Q01959). As to the kind of experiment: In vitro displacement of [3H]GBR-12935 from human dopamine transporter expressed in HEK293 cells. The gist of the method: (§1)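 Competitive binding using cloned human transporters expressed in HEK-293 cells. NET was labelled with [³H]nisoxetine and DAT with [³H]GBR12935, following a previously published procedure.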
Sodium-dependent dopamine transporter, sequence (Q01959 whole entry): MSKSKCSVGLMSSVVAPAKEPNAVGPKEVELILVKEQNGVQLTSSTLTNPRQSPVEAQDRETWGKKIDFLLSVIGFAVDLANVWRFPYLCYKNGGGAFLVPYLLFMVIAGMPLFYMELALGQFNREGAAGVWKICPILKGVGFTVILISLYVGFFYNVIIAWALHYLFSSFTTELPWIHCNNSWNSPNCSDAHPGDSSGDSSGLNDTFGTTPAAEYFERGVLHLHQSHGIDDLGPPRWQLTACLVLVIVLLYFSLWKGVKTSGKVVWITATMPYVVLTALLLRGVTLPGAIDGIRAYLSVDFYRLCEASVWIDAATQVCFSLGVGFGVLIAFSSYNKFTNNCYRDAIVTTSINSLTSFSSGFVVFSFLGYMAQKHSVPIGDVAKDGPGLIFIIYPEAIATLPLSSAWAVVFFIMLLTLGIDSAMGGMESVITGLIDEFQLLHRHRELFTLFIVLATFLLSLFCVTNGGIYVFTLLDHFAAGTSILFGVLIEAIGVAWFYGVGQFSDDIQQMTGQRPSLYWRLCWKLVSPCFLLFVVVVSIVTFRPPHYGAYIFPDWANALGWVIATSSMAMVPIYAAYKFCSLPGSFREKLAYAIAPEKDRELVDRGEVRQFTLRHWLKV
A general note: Displacement assays read how much labelled ligand stays bound in the presence of the test substance.

Assay [2] deals with Sodium-dependent serotonin transporter (Homo sapiens, UniProt P31645). As to the kind of experiment: In vitro displacement of [3H]paroxetine from human serotonin transporter expressed in HEK293 cells.
Sodium-dependent serotonin transporter, sequence (P31645 whole entry): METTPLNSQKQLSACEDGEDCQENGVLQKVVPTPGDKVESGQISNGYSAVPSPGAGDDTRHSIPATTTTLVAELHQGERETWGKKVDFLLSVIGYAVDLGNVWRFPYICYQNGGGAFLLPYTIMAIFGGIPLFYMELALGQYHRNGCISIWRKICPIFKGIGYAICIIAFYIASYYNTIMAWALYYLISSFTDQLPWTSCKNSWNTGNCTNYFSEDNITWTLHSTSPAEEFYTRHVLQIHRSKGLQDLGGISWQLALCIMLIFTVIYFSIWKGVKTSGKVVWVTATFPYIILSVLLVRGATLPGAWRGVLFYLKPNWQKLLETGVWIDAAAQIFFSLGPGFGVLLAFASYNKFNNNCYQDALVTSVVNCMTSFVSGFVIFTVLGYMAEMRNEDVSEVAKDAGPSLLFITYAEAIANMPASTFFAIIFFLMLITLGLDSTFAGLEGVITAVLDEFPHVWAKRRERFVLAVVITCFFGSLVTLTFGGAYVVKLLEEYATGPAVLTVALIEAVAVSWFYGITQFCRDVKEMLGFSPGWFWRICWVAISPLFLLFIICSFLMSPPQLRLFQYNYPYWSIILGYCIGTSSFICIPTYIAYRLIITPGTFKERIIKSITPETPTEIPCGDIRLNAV
In assay [3] the target is Sodium-dependent noradrenaline transporter (Homo sapiens, UniProt P23975). As to the kind of experiment: In vitro displacement of [3H]nisoxetine from human norepinephrine transporter expressed in HEK293 cells. The gist of the method:
as §1

Sodium-dependent noradrenaline transporter, sequence (P23975 whole entry): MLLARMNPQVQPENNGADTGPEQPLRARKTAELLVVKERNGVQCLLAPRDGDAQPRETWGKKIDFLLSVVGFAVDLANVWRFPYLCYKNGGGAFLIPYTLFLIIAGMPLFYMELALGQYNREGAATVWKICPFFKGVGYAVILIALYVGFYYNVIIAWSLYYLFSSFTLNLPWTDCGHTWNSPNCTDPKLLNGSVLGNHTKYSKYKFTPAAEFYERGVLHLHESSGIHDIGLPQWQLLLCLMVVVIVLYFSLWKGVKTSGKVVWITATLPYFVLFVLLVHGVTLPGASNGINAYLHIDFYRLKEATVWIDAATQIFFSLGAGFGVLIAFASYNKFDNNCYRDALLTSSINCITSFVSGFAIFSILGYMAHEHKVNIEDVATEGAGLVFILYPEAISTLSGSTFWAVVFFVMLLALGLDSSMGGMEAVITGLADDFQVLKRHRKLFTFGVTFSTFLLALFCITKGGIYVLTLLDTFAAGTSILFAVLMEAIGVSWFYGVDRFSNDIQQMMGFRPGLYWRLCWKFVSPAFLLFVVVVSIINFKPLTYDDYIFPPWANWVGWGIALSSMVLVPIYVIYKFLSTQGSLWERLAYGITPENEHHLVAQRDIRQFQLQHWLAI

As to `CN(C)Cc1ccccc1Sc1ccc(CO)cc1N`, the Ki (usually a measure of affinity in units of concentration, obtained from inhibition or displacement) in assay [1] is 3610 nM; in assay [2], 0.8 nM; in assay [3], 787 nM.
In the case of `Cc1ccc(Sc2ccccc2CNCCF)c(N)c1`, the inhibition constant Ki in assay [1] amounted to 4430 nM; in assay [2], 71.3 nM; in assay [3] it was 3910 nM.
